Experiments:
[1] = Neurotoxicity in mice was assessed by rotarod test; assay type: toxicity; conditions: mouse, in vivo
[2] = target: GABA-A receptor; anion channel; experiment: Binding affinity for Gamma-aminobutyric acid A receptor from rat brain in the presence of radioligand [35S]- TBPS
Summary of the method: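 [35S]TBPS displacement in rat brain membranes (picrotoxin site of GABA-A receptors). Compounds dissolved in DMSO, final DMSO ≤2.5%. IC50 from at least three experiments in triplicate, mean ± SEM.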

Mus musculus [3] = organism: Mus musculus; experiment: Anticonvulsant activity in mice against maximal electroshock (MES) induced tonic hindlimb seizures; assay type: functional
Summary of the method: (§1)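 At least four groups of six mice each. Where these could not be calculated, the […] and lowest all-protected doses are given instead.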

[4] = Protective index, measure of ratio of TD50 and ED50 of MES; assay type: functional
Summary of the method: (§2)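 Protective index calculated as TD50 (rotorod) divided by ED50 in the PTZ or MES mouse seizure test.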

Mus musculus [5] = organism: Mus musculus; experiment: Anticonvulsant activity in mice against pentylenetetrazole (PTZ) induced clonic seizures; assay type: functional; summary of the method: as §1
[6] = Protective index, measure of ratio of TD50 and ED50; assay type: functional; summary of the method: as §2
[7] = Protective index, measure of ratio of TD50 and ED50 of PTZ; assay type: functional; summary of the method: as §2
[8] = target: T1, GABA-A receptor; anion channel (Rattus norvegicus) (UniProt O09028+P15431+P18506+P18508+P19969+P20236+P23574+P23576+P28471+P28473+P30191+P62813+P63079+P63138+Q91ZM7+Q9ES14); experiment: Induced percentage potentiation of 3 uM GABA-mediated current at rat brain Gamma-aminobutyric acid A receptor (8 cells) at 1 mM in the presence of 3 mM alpha-IMGBL (picrotoxin antagonist); assay type: functional
[9] = target: T1, GABA-A receptor; anion channel (Rattus norvegicus); experiment: Induced percentage potentiation of 3 uM GABA-mediated current at rat brain Gamma-aminobutyric acid A receptor (8 cells); assay type: functional
[10] = target: T1, GABA-A receptor; anion channel (Rattus norvegicus); experiment: Antagonism (300 uM) induced potentiation of 3 uM Gamma-aminobutyric acid A receptor mediated current by picrotoxin antagonist (alpha-IMGBL) at a dose 3 mM on 5 rat brain cells; assay type: functional, tissue-based; set-up: scale not given: the % may be the effect or the level left

Compound	TD50 [1] [mg/kg]	IC50 [2] [mM]	also measured
O=C1CCCN1 [2-PYRROLIDONE]	> 900	–	–
O=C1NCCC12CCCC2	307	12.1	–
CCC1CCNC1=O (stereo unspecified)	–	48.1	–
CC(C)C1(C)CCNC1=O (stereo unspecified)	–	6.86	–
CC1(C)CCNC1=O	> 600	32.4	ED50 (Mus musculus [3]): > 600 mg/kg
CC1(Cc2ccccc2)CCNC1=O (stereo unspecified)	–	0.85	–
O=C1CCCS1 [THIOBUTYROLACTONE]	–	0.33	–
CCC1(C)CCNC1=O (stereo unspecified)	–	12.1	–
O=C1NCCC1Cc1ccccc1 (stereo unspecified)	144	2.44	PI [4]: 3.51
CC1CCNC1=O (stereo unspecified)	> 900	–	–
CCCC(CCC)C(=O)O [VALPROIC ACID]	–	–	ED50 (Mus musculus [5]): 133 mg/kg; PI [6]: 2.12
CCC1(CC)CCNC1=O	260	5.81	PI [7]: 5.65; Activity [8]: 108%; Activity [9]: 137%
CCC1(c2ccccc2)C(=O)NC(=O)NC1=O [PHENOBARBITAL]	–	–	ED50 (Mus musculus [5]): 22 mg/kg; PI [6]: 4
CCC1(C(C)C)CCNC1=O (stereo unspecified)	207	2.62	–
CCC1(C)CC(=O)NC1=O (stereo unspecified) [ETHOSUXIMIDE]	–	–	ED50 (Mus musculus [5]): 161 mg/kg; PI [6]: 2.35
CC(C)(C)C1(C)CCNC1=O (stereo unspecified)	> 300	3.26	–
CCC1(Cc2ccccc2)CCNC1=O (stereo unspecified)	–	–	Activity [10]: 98%

Source: ChEMBL document CHEMBL1129584, “3,3-Dialkyl- and 3-alkyl-3-benzyl-substituted 2-pyrrolidinones: a new class of anticonvulsant agents” (J Med Chem, 1996)
